Data from ChEMBL document CHEMBL1125592, “Calcium channel blocking and positive inotropic activities of ethyl 5-cyano-1,4-dihydro-6-methyl-2-[(phenylsulfonyl)methyl]-4-aryl-3- pyridine-carboxylate and analogues. Synthesis and structure-activity relationships” (J Med Chem, 1991).
One block for each molecule: values may come before it. Activity calls are given as the source filed them. The rule behind the calls is not given here.

Tests used:
[1] = target: Voltage-gated L-type calcium channel (Rattus norvegicus, UniProt P22002+Q02485+P27732); assay: Affinity to bind dihydropyridine receptor (DHP receptor) by inhibiting the radioligand [3H]nitrendipine; assay type: protein assay
How it was run: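 [3H]nitrendipine displacement, rat brain cortical membranes. Each compound first screened at 1000 nM; if inhibition exceeded 40%, a four- to seven-point curve with unlabeled compound was run. IC50 generally mean of two experiments, each in triplicate. ">1000 nM" means under 40% inhibition of control binding at 1000 nM.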

Rattus norvegicus [2] = organism: Rattus norvegicus; assay: Cardiovascular activity in isolated rat heart, concentration producing 25% increase in CF (cardiac flow).; assay type: functional
How it was run: (§1)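 Isolated Langendorff-perfused rat heart. Coronary flow (CF), LV +dP/dtmax and heart rate recorded during exposure to test agent. Value is the concentration giving a 25% rise in CF or in LV +dP/dtmax, mean ± SE. At least two hearts per compound.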

Rattus norvegicus [3] = organism: Rattus norvegicus; assay: Compound was tested for the cardiovascular activity in isolated rat heart. Value represents the concentration producing 25% increase in LV + dP/dtmax; NA indicates not active; assay type: functional; how it was run: as §1
Oryctolagus cuniculus [4] = organism: Oryctolagus cuniculus; assay: Vasorelaxant effect at a concentration of 10e-4 M on rabbit aortic rings previously contracted with 1.0 uM Norepinephrine.; assay type: functional, Aorta; parameters: unit not given here
How it was run: (§2)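 Rabbit aortic rings precontracted with 50 mM KCl or 1.0 μM norepinephrine, then exposed to increasing concentrations of test agent. Relaxation recorded at each concentration.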

Oryctolagus cuniculus [5] = organism: Oryctolagus cuniculus; assay: Vasorelaxant effect at a concentration of 10e-4 M on rabbit aortic rings previously contracted with 50 mM KCl.; assay type: functional, Aorta; parameters: unit not given here; how it was run: as §2
Oryctolagus cuniculus [6] = organism: Oryctolagus cuniculus; assay: Vasorelaxant effect at a concentration of 10e-5 M on rabbit aortic rings previously contracted with 1.0 uM Norepinephrine.; assay type: functional, Aorta; parameters: unit not given here; how it was run: as §2
Oryctolagus cuniculus [7] = organism: Oryctolagus cuniculus; assay: Vasorelaxant effect at a concentration of 10e-5 M on rabbit aortic rings previously contracted with 50 mM KCl.; assay type: functional, Aorta; parameters: unit not given here; how it was run: as §2
Oryctolagus cuniculus [8] = organism: Oryctolagus cuniculus; assay: Vasorelaxant effect at a concentration of 10e-6 M on rabbit aortic rings previously contracted with 1.0 uM Norepinephrine.; assay type: functional, Aorta; parameters: unit not given here; how it was run: as §2
Oryctolagus cuniculus [9] = organism: Oryctolagus cuniculus; assay: Vasorelaxant effect at a concentration of 10e-6 M on rabbit aortic rings previously contracted with 50 mM KCl.; assay type: functional, Aorta; parameters: unit not given here; how it was run: as §2
Oryctolagus cuniculus [10] = organism: Oryctolagus cuniculus; assay: Vasorelaxant effect at a concentration of 10e-7 M on rabbit aortic rings previously contracted with 1.0 uM Norepinephrine.; assay type: functional, Aorta; parameters: unit not given here; how it was run: as §2
Oryctolagus cuniculus [11] = organism: Oryctolagus cuniculus; assay: Vasorelaxant effect at a concentration of 10e-7 M on rabbit aortic rings previously contracted with 50 mM KCl.; assay type: functional, Aorta; parameters: unit not given here; how it was run: as §2
Rattus norvegicus [12] = organism: Rattus norvegicus; assay: Cardiovascular activity in isolated rat heart, concentration producing 25% increase in LV + dP/dtmax.; assay type: functional; how it was run: as §1
Oryctolagus cuniculus [13] = organism: Oryctolagus cuniculus; assay: Vasoconstrictor effect at a concentration of 10e-7 M using partially depolarized isolated rings from rabbit.; assay type: functional
Oryctolagus cuniculus [14] = organism: Oryctolagus cuniculus; assay: Vasoconstrictor effect at a concentration of 10e-8 M using nondepolarized isolated rings from rabbit.; assay type: functional
Oryctolagus cuniculus [15] = organism: Oryctolagus cuniculus; assay: Vasoconstrictor effect at a concentration of 10e-8 M using partially depolarized isolated rings from rabbit.; assay type: functional
Oryctolagus cuniculus [16] = organism: Oryctolagus cuniculus; assay: Vasoconstrictor effect at a concentration of 10e-6 M using nondepolarized isolated rings from rabbit.; assay type: functional
Oryctolagus cuniculus [17] = organism: Oryctolagus cuniculus; assay: Vasoconstrictor effect at a concentration of 10e-6 M using partially depolarized isolated rings from rabbit.; assay type: functional
Oryctolagus cuniculus [18] = organism: Oryctolagus cuniculus; assay: Vasoconstrictor effect at a concentration of 10e-7 M using nondepolarized isolated rings from rabbit.; assay type: functional
Oryctolagus cuniculus [19] = organism: Oryctolagus cuniculus; assay: Vasoconstrictor effect at a concentration of 10e-9 M using nondepolarized isolated rings from rabbit.; assay type: functional
Oryctolagus cuniculus [20] = organism: Oryctolagus cuniculus; assay: Vasoconstrictor effect at a concentration of 10e-9 M using partially depolarized isolated rings from rabbit.; assay type: functional
Oryctolagus cuniculus [21] = organism: Oryctolagus cuniculus; assay: Vasoconstrictor effect at a concentration of 3 x 10e-8 M using nondepolarized isolated rings from rabbit.; assay type: functional
Oryctolagus cuniculus [22] = organism: Oryctolagus cuniculus; assay: Vasoconstrictor effect at a concentration of 3 x 10e-8 M using partially depolarized isolated rings from rabbit.; assay type: functional
Oryctolagus cuniculus [23] = organism: Oryctolagus cuniculus; assay: Vasoconstrictor effect at a concentration of 3 x 10e-9 M using nondepolarized isolated rings from rabbit.; assay type: functional
Oryctolagus cuniculus [24] = organism: Oryctolagus cuniculus; assay: Vasoconstrictor effect at a concentration of 3 x 10e-9 M using partially depolarized isolated rings from rabbit.; assay type: functional
Rattus norvegicus [25] = organism: Rattus norvegicus; assay: Compound was tested for the cardiovascular activity in isolated rat heart. Value represents the concentration producing 25% increase in CF (cardiac flow); NA indicates not active; assay type: functional; how it was run: as §1
Rattus norvegicus [26] = organism: Rattus norvegicus; assay: Compound was tested for its effect on coronary vasodilator in isolated rat hearts.; assay type: functional
How it was run: (§3)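 Coronary vasodilation and ventricular contractility measured in isolated Langendorff-perfused rat hearts. EC25 (concentration raising the parameter by 25%) given as mean ± SEM of four to six hearts.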

Rattus norvegicus [27] = organism: Rattus norvegicus; assay: Compound was tested for its effect on ventricular cantractility in isolated rat hearts.; assay type: functional, Cardiac ventricle; how it was run: as §3
Oryctolagus cuniculus [28] = organism: Oryctolagus cuniculus; assay: Vasorelaxant effect at a concentration of 10e-8 M on rabbit aortic rings previously contracted with 1.0 uM Norepinephrine.; assay type: functional; conditions: Aorta; how it was run: as §2
Oryctolagus cuniculus [29] = organism: Oryctolagus cuniculus; assay: Vasorelaxant effect at a concentration of 10e-8 M on rabbit aortic rings previously contracted with 50 mM KCl.; assay type: functional; conditions: Aorta; how it was run: as §2
Oryctolagus cuniculus [30] = organism: Oryctolagus cuniculus; assay: Vasorelaxant effect at a concentration of 10e-9 M on rabbit aortic rings previously contracted with 1.0 uM Norepinephrine.; assay type: functional; conditions: Aorta; how it was run: as §2
Oryctolagus cuniculus [31] = organism: Oryctolagus cuniculus; assay: Vasorelaxant effect at a concentration of 10e-9 M on rabbit aortic rings previously contracted with 50 mM KCl.; assay type: functional; conditions: Aorta; how it was run: as §2

IC50 [1]: 500 nM
Molecule: CC1=C(C#N)C(c2ccccc2C(F)(F)F)/C(=C(\O)OC(C)C)C(C[S+]([O-])c2ccccc2)=N1 (configuration not stated)
EC25 (Rattus norvegicus [2]): 240 nM
EC25 (Rattus norvegicus [3]): inactive

IC50 [1]: 1000 nM
Molecule: CCO/C(O)=C1\C(CS(=O)(=O)c2ccc(N)cc2)=NC(C)=C(C#N)C1c1ccccc1C(F)(F)F (configuration not stated)
Vasorelaxant effect (Oryctolagus cuniculus [4]): 5
Vasorelaxant effect (Oryctolagus cuniculus [5]): 69
Vasorelaxant effect (Oryctolagus cuniculus [6]): 2
Vasorelaxant effect (Oryctolagus cuniculus [7]): 38
Vasorelaxant effect (Oryctolagus cuniculus [8]): 2
Vasorelaxant effect (Oryctolagus cuniculus [9]): 5
Vasorelaxant effect (Oryctolagus cuniculus [10]): 2
Vasorelaxant effect (Oryctolagus cuniculus [11]): 2
EC25 (Rattus norvegicus [2]): 940 nM
EC25 (Rattus norvegicus [12]): 840 nM

Molecule: COC(=O)C1=C(C)NC(C)=C([N+](=O)[O-])C1c1ccccc1C(F)(F)F (configuration not stated)
Vasoconstriction effect (Oryctolagus cuniculus [13]): 82.1
Vasoconstriction effect (Oryctolagus cuniculus [14]): 0
Vasoconstriction effect (Oryctolagus cuniculus [15]): 32.4
Vasoconstriction effect (Oryctolagus cuniculus [16]): 15.9
Vasoconstriction effect (Oryctolagus cuniculus [17]): 93.2
Vasoconstriction effect (Oryctolagus cuniculus [18]): 10
Vasoconstriction effect (Oryctolagus cuniculus [19]): 0
Vasoconstriction effect (Oryctolagus cuniculus [20]): 3.2
Vasoconstriction effect (Oryctolagus cuniculus [21]): 1.5
Vasoconstriction effect (Oryctolagus cuniculus [22]): 59.2
Vasoconstriction effect (Oryctolagus cuniculus [23]): 0
Vasoconstriction effect (Oryctolagus cuniculus [24]): 10.2

Molecule: CCOC(=O)C1=C(C[S+]([O-])c2ccccc2)NC(C)=C(C#N)C1c1cccc([N+](=O)[O-])c1 (stereo in doubt; 32a)
EC25 (Rattus norvegicus [25]): inactive

IC50 [1]: > 1000 nM
Molecule: CCO/C(O)=C1\C(C[S+]([O-])c2ccncc2)=NC(C)=C(C#N)C1c1ccccn1 (configuration not stated)
EC25 (Rattus norvegicus [25]): inactive
EC25 (Rattus norvegicus [3]): inactive

IC50 [1]: 91 nM
Molecule: CCO/C(O)=C1\C(CS(=O)(=O)c2ccc(Cl)cc2)=NC(C)=C(C#N)C1c1ccccc1C(F)(F)F (configuration not stated)
EC25 (Rattus norvegicus [2]): 550 nM
EC25 (Rattus norvegicus [3]): inactive

Molecule: CCOC(=O)C1=C(C[S+]([O-])c2ccccc2)NC(C)=C(C#N)C1c1cccc([N+](=O)[O-])c1 (stereo in doubt; 32b)
EC25 (Rattus norvegicus [25]): inactive

IC50 [1]: 152 nM
Molecule: CCOC(=O)C1=C(CS(=O)(=O)c2ccncc2)NC(C)=C(C#N)C1c1ccccc1C(F)(F)F (stereo in doubt; 54A)
EC25 (Rattus norvegicus [26]): 128 nM
EC25 (Rattus norvegicus [27]): 701 nM

IC50 [1]: > 1000 nM
Molecule: CC1=C(C#N)C(c2ccccc2C(F)(F)F)/C(=C(\O)OCCN2CCCCC2)C(C[S+]([O-])c2ccccc2)=N1 (configuration not stated)
EC25 (Rattus norvegicus [25]): inactive
EC25 (Rattus norvegicus [3]): inactive

IC50 [1]: > 1000 nM
Molecule: CCOC(=O)C1=C(C[S+]([O-])c2ccccc2)N(CCN(CC)CC)C(C)=C(C#N)C1c1ccccc1C(F)(F)F (configuration not stated)
EC25 (Rattus norvegicus [2]): 500 nM
EC25 (Rattus norvegicus [12]): 330 nM

Molecule: NITROPRUSSIDE
Vasorelaxant effect (Oryctolagus cuniculus [4]; Aorta): 55.8
Vasorelaxant effect (Oryctolagus cuniculus [5]; Aorta): 52.1
Vasorelaxant effect (Oryctolagus cuniculus [6]; Aorta): 39.8
Vasorelaxant effect (Oryctolagus cuniculus [7]; Aorta): 40.4
Vasorelaxant effect (Oryctolagus cuniculus [8]; Aorta): 22.8
Vasorelaxant effect (Oryctolagus cuniculus [9]; Aorta): 22
Vasorelaxant effect (Oryctolagus cuniculus [10]; Aorta): 7
Vasorelaxant effect (Oryctolagus cuniculus [11]; Aorta): 5.6
Vasorelaxant effect (Oryctolagus cuniculus [28]): 0.7
Vasorelaxant effect (Oryctolagus cuniculus [29]): -4.8
Vasorelaxant effect (Oryctolagus cuniculus [30]): -0.003
Vasorelaxant effect (Oryctolagus cuniculus [31]): -5.9

IC50 [1]: > 1000 nM
Molecule: CCO/C(O)=C1\C(C[S+]([O-])c2ccccc2)=NC(C)=C(C#N)C1c1ccccc1Cl (configuration not stated)
EC25 (Rattus norvegicus [2]): 540 nM
EC25 (Rattus norvegicus [12]): 910 nM

IC50 [1]: > 1000 nM
Molecule: CCO/C(O)=C1\C(CS(=O)(=O)c2ccncc2)=NC(C)=C(C#N)C1c1ccccn1 (configuration not stated)
EC25 (Rattus norvegicus [25]): inactive
EC25 (Rattus norvegicus [3]): inactive

IC50 [1]: 120 nM
Molecule: CCO/C(O)=C1\C(CS(=O)(=O)c2ccccc2)=NC(C)=C(C#N)C1c1ccccc1C(F)(F)F (configuration not stated)
Vasorelaxant effect (Oryctolagus cuniculus [4]): 23
Vasorelaxant effect (Oryctolagus cuniculus [5]): 80
Vasorelaxant effect (Oryctolagus cuniculus [6]): 13
Vasorelaxant effect (Oryctolagus cuniculus [7]): 67
Vasorelaxant effect (Oryctolagus cuniculus [8]): 7
Vasorelaxant effect (Oryctolagus cuniculus [9]): 24
Vasorelaxant effect (Oryctolagus cuniculus [10]): 5
Vasorelaxant effect (Oryctolagus cuniculus [11]): 4
EC25 (Rattus norvegicus [2]): 70 nM
EC25 (Rattus norvegicus [12]): 110 nM
